From PubChem
An excerpt weighted towards active compounds, which were near 2.9% of everything screened.
Wee1 stabilizer: human Wee1 degradation inhibition, primary screen | P30291 | HeLa Luc-Wee1K328M stability, luciferase luminescence; 100% = proteasome inhibitor MG132 effect | reporter increase, % at 5 µM | 1.2% of 220,000 active;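 active means activation above the mean of all tested compounds plus 3 SD, set per screening run, cut at about 8.8% in these data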;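 further: cells exposed to compound for 20 h before luminescence read; 0% = DMSO alone and 100% = MG132 at 30 µM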
Target sequence (P30291 whole entry K328M): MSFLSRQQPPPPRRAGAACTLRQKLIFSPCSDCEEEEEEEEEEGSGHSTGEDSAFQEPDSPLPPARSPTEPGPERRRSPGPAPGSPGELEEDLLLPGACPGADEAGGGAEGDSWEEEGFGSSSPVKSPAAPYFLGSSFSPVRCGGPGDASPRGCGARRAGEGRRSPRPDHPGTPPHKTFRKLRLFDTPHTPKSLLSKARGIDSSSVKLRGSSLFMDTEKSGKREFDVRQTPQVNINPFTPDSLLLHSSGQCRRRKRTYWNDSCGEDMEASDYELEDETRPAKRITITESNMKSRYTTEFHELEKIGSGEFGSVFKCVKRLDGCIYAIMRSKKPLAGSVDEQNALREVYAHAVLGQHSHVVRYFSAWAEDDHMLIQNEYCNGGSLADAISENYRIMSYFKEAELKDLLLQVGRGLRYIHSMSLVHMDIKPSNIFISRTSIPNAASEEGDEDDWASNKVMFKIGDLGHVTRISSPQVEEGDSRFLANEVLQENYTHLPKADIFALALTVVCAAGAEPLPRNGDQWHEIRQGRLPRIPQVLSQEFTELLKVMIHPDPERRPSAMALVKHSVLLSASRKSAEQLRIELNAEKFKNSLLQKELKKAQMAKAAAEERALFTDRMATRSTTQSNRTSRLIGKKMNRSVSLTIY
KLK7 zymogen act: activators of human kallikrein-7 zymogen | 0.9% of 370,000 active | purified proKLK7, EDANS-DABCYL substrate fluorescence; 100% is mature enzyme control, 0% vehicle | activation, % at 7 µM | P49862;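 active means activation above the mean of all tested compounds plus 3 SD, computed per campaign excluding outliers beyond control limits, cut at about 13% in these data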
Runt-CBFb FRET: blocks binding of human RUNX1 Runt domain to CBFb | 0.46% of 220,000 active | AID 1496 | Cerulean-Runt/Venus-CBFb FRET ratio 530/480, 1 h | inhibition, % at 20 µM | Q01196+Q13951;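 active means inhibition over about 50% at 20 µM in the single-dose screen, limit read from the data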;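 further: 0% = DMSO wells and 100% = excess unlabeled CBFb competitor control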
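Schedule: protein complex preformed 1 h, compound exposure 1 h, room temperature, dark; test system: Cerulean-labeled Runt domain protein; amount: 100 nM per protein; buffer or medium: Tris 50 mM pH 7.5, KCl, K2SO4, 0.01% BSA; read-out: loss of energy transfer signal; detection: FRET fluorescence; controls: 5 µM unlabeled CBFb as full-inhibition high control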
Runt-SMMHC FRET: Runt domain-CBFb-SMMHC interaction inhibition; Cerulean-Runt/Venus-CBFb-SMMHC FRET ratio 530/480, 1 h; inhibition, % at 20 µM; 0.74% of 220,000 active; AID 1434;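 active means mean inhibition across duplicate retests at 20 µM reaching about 50%, limit read from the data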;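 further: 0% = DMSO wells and 100% = wells with excess untagged CBFb-SMMHC; inhibitors lower the FRET ratio by blocking Runt binding to CBFb-SMMHC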
AI-2 QS modul: modulates the Vibrio harveyi AI-2 quorum sensing system. Vibrio harveyi JMH597 AI-2 luminescence/OD600 ratio, 9 h; hits give low values; strain lacks LuxN and CqsS sensors; 0 = neutral-control median. activity change, % at 7.5 µM. 0.4% of 300,000 active; in the data active means activity change below about -75%, passing the limit was not always enough; inconclusive means no clear call, values can overlap the other calls;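 further: luminescence divided by OD600 gain over 9 h not by final OD600 alone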
RanGTP-Impb inh: disruptors of Ran-importin-beta complex formation – biochemical, FRET, CFP-Ran, YFP-importin-beta, homogeneous, primary screen; 1.1% of 300,000 active; inhibition, % (test concentration not listed); AID 2216; cell-free CFP-Ran/YFP-importin-beta FRET ratio;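 active means more than half of the replicate wells show a fall in the fluorescence ratio signal beyond about 16%, limit read from the data, passing the limit was not always enough; inconclusive means exactly half of the replicate wells pass the set limit; inactive means fewer than half of replicates pass the limit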;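 further: 0% = DMSO wells and 100% = Ran loaded with GDP instead of GTP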
* = called active by the depositor.

For O=C(CNC(=O)Cn1ccc2ccccc2c1=O)NCCCN1CCN(c2cccc(Cl)c2)CC1 the results were Wee1 stabilizer 3, KLK7 zymogen act 0, Runt-CBFb FRET -2, Runt-SMMHC FRET -8, AI-2 QS modul 15 and RanGTP-Impb inh 21*.
For N#Cc1cc[n+](CC(=O)c2ccc(NC(=O)c3ccccc3)cc2)cc1 the results were Wee1 stabilizer -1, KLK7 zymogen act 1, Runt-CBFb FRET 4, Runt-SMMHC FRET 1, AI-2 QS modul 21 and RanGTP-Impb inh 2.
Screening Cc1ccc2nc(Cl)c(CNCc3ccccc3)cc2c1 returned Wee1 stabilizer 3, KLK7 zymogen act 0, Runt-CBFb FRET -1, Runt-SMMHC FRET 1, AI-2 QS modul -82* and RanGTP-Impb inh -8.
Screening CCN1C(=O)[C@H]2[C@H]3CN=C(SCc4ccc(C)cc4)N3[C@@](Cc3ccccc3)(C(=O)OC)[C@H]2C1=O returned KLK7 zymogen act 1.
`CS(=O)(=O)NN1C(=O)c2ccccc2NC1c1cc2ccccc2nc1Cl` (configuration not stated) gave Wee1 stabilizer 2, KLK7 zymogen act 0, Runt-CBFb FRET 2, Runt-SMMHC FRET 2, AI-2 QS modul 21 and RanGTP-Impb inh inconclusive.
`NC1=C(Br)C(=O)c2ccccc2C1=O` gave Wee1 stabilizer 0, KLK7 zymogen act 1, Runt-CBFb FRET -2, Runt-SMMHC FRET -3, AI-2 QS modul -90* and RanGTP-Impb inh 1.
Screening CCOC(=O)N/N=C\c1ccc([N+](=O)[O-])o1 returned Wee1 stabilizer -1, KLK7 zymogen act -1, Runt-SMMHC FRET 28, AI-2 QS modul -89* and RanGTP-Impb inh 8.
`COC(=O)[C@H](CC(C)C)N(Cc1cn(Cc2ccc(C)cc2)nn1)S(=O)(=O)c1ccc(F)cc1Br` gave KLK7 zymogen act 0.
`O=C(c1sc2ccccc2c1Cl)N(Cc1ccccc1Cl)C1CCS(=O)(=O)C1` (configuration not stated) gave Wee1 stabilizer 9.4*, KLK7 zymogen act 1, Runt-CBFb FRET 1, Runt-SMMHC FRET -4, AI-2 QS modul 23 and RanGTP-Impb inh 7.
`COc1cc(/C=C(\C#N)C(=O)NC2CCCCC2)ccc1OCc1ccc(C(=O)O)cc1` gave Wee1 stabilizer 0, KLK7 zymogen act 0, Runt-CBFb FRET 1, Runt-SMMHC FRET 2, AI-2 QS modul -3 and RanGTP-Impb inh 21*.
`O=C(CSC1=NCCS1)Nc1ccc(F)cc1` gave Wee1 stabilizer -2, KLK7 zymogen act 0, Runt-CBFb FRET -2, Runt-SMMHC FRET -1, AI-2 QS modul -3 and RanGTP-Impb inh 0.
`O=C(COc1ccccc1Cl)Nc1ccc2c(c1)C(=O)NC2=O` gave KLK7 zymogen act -1, AI-2 QS modul 2 and RanGTP-Impb inh 0.
Screening Cc1cc(C(=O)CN2C(=O)c3cccc(N)c3C2=O)c(C)n1Cc1cccs1 returned Wee1 stabilizer 5, KLK7 zymogen act -57, Runt-CBFb FRET 19, Runt-SMMHC FRET 62*, AI-2 QS modul 44 and RanGTP-Impb inh 66*.
For CCN=C1NC(CCc2ccccc2)C(C(=O)OC)=C(C)N1Cc1ccccc1C(F)(F)F (configuration not stated) the results were KLK7 zymogen act 0.
`Cc1cc(=O)oc2cc(Nc3ccccc3)ccc12` gave Wee1 stabilizer 2, KLK7 zymogen act 0, Runt-CBFb FRET 23, Runt-SMMHC FRET 40, AI-2 QS modul 13 and RanGTP-Impb inh 4.
Screening COc1ccc(Cn2c(=N)c(C(=O)NCC3CCCO3)cc3c(=O)n4ccccc4nc32)cc1 (configuration not stated) returned KLK7 zymogen act 1, AI-2 QS modul 22 and RanGTP-Impb inh 23*.
For O=C(NCc1ccccc1Cl)c1ccc(Br)o1 the results were Wee1 stabilizer 0, KLK7 zymogen act 0, Runt-CBFb FRET -1, Runt-SMMHC FRET -2, AI-2 QS modul 10 and RanGTP-Impb inh -1.
Screening CCCCn1c(N)c(N(CCOC)C(=O)c2ccc(COc3ccccc3)o2)c(=O)[nH]c1=O returned KLK7 zymogen act 0, AI-2 QS modul 19 and RanGTP-Impb inh -1.
O=C(Nc1nnc([C@H]2C[C@H](O)[C@@H](CO)O2)s1)NC1CCCCC1 was read as KLK7 zymogen act 0.
For COc1cc(/C=N/N2CCN(C3c4ccccc4-c4ccccc43)CC2)cc(OC)c1O the results were Wee1 stabilizer -1, KLK7 zymogen act 0, Runt-CBFb FRET 50, Runt-SMMHC FRET 56*, AI-2 QS modul 29 and RanGTP-Impb inh 1.
For Cc1ccc(Cn2nnc(C(=O)Nc3cc(C)ccc3C)c2N)cc1 the results were Wee1 stabilizer -1, KLK7 zymogen act 0, Runt-CBFb FRET -2, Runt-SMMHC FRET 3, AI-2 QS modul 4 and RanGTP-Impb inh 2.
Screening Cc1ccc(-n2c(C)cc(/C=N/NC(=O)Cn3c4ccccc4c(=O)c4ccccc43)c2C)cc1 returned Wee1 stabilizer -2, KLK7 zymogen act -4, Runt-CBFb FRET 106* and AI-2 QS modul 51.
Screening Cc1cccn2c(=O)c3cc(C#N)c(=N)n(CC4CCCO4)c3nc12 (configuration not stated) returned Wee1 stabilizer 0.
Screening COc1ccccc1NC(=O)COC(=O)c1cc2ccccc2cc1O returned KLK7 zymogen act 1.
Screening COc1ccc(C2C3=C(CC(C)(C)CC3=O)Nc3c2c(=O)n(C)c(=O)n3C)cc1OC (configuration not stated) returned Wee1 stabilizer -5, KLK7 zymogen act -14, Runt-CBFb FRET 63*, Runt-SMMHC FRET 107*, AI-2 QS modul 1 and RanGTP-Impb inh 5.
Screening N#Cc1cc2c(=O)n3ccccc3nc2n(Cc2cccnc2)c1=O returned KLK7 zymogen act 12, AI-2 QS modul 42 and RanGTP-Impb inh 74*.
`COC(=O)C1=C(C)N(Cc2cccc(C(F)(F)F)c2)C(=NCC2CC2)NC1c1ccc(F)cc1` (configuration not stated) gave KLK7 zymogen act 1.
CCNC(=S)N1CCNC(=O)C1CC(=O)OC (configuration not stated) was read as Wee1 stabilizer 0, KLK7 zymogen act 0, Runt-CBFb FRET 2, Runt-SMMHC FRET -7, AI-2 QS modul 16 and RanGTP-Impb inh 2.
For COc1ccc(C2=NOC(C(=O)Nc3cc(C)on3)C2)cc1 (configuration not stated) the results were Wee1 stabilizer 0, KLK7 zymogen act 0, Runt-CBFb FRET 1, Runt-SMMHC FRET 2, AI-2 QS modul 14 and RanGTP-Impb inh 3.
`COc1ccc(CCNC(=O)c2cc3c(=O)n4ccccc4nc3n(CC3CCCO3)c2=N)cc1` (configuration not stated) gave KLK7 zymogen act 2.
`COc1ccc(C(=O)c2[nH]c(N)c(C(=O)c3c[nH]c4ccccc34)c2-c2ccc(OC)cc2)cc1` gave KLK7 zymogen act -1.
CC(C)c1ccc(/C=C/C(=O)Nc2nncs2)cc1 was read as Wee1 stabilizer 9.5*, KLK7 zymogen act 0, Runt-CBFb FRET -1, Runt-SMMHC FRET 0, AI-2 QS modul 21 and RanGTP-Impb inh 7.
